PMC6287896 (Anti-Cancer Drugs, 2018)

Key:
[1] = test system: DU-145 prostate carcinoma cells; experiment: DU-145 xenografts in athymic nude mice; type: in vivo, mouse; settings: 30 days
Tissue levels = type: in vivo; settings: mouse heart, liver, kidney, brain; up to 24 h; i.v. and oral
Outline: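 After intravenous or oral dosing, liver, kidney, heart and brain were collected at sacrifice. Tissue was homogenised in ice-cold 0.1% acetic acid (10 ml/g) and centrifuged. Acetonitrile/methanol was added to the supernatant, followed by vortexing, centrifugation, evaporation and reconstitution in 0.1% acetic acid. Samples were quantified by LC–MS/MS (SRM 240.100→110.054) against spiked blank-tissue calibrants.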

Plasma stability = type: in vitro ADME; settings: over 2 h
Outline: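 Human plasma was spiked with test compound and incubated separately at 25 and 37°C. Drug levels were measured over 120 min.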

[2] = Dose-response: serum markers of organ function; type: in vivo, mouse
Outline: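 Mice were dosed intravenously with vehicle or 50, 100 or 200 mg/kg test compound (six per group). They were euthanised by CO2 with cervical dislocation at 6 or 18 h, and blood and tissue were collected. Serum AST, GGT, CRP and troponin I were measured by colorimetric assays to assess liver, kidney and heart function. Tissues were examined for gross pathology.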

[3] = Acute toxicity, oral up and down procedure; type: in vivo, mouse; settings: 2000 mg/kg, monitored 48 h, repeated twice on other animals
DU-145 cells = experiment: WST-1 assay for cell viability and cytotoxicity; type: cell-based, human; settings: 23.4 mmol/l, 4 day incubation, read up to 8 h, P≤0.01
[4] = Plasma pharmacokinetics and bioavailability after intravenous and oral dosing; type: in vivo; settings: mouse, other: oral gavage and intravenous bolus
Outline: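 Mice were dosed by intravenous bolus or oral gavage, with plasma sampled over 24 h and one sacrifice per time point. Plasma was protein-precipitated with acetonitrile/methanol, evaporated and reconstituted in 0.1% acetic acid. Quantitation was by C18 UHPLC–tandem MS with heated ESI and positive-mode SRM (240.100→110.054), against spiked mouse plasma calibrants. Half-life was taken from concentration–time profiles.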

PC-3 cells = experiment: WST-1 assay for cell viability and cytotoxicity; type: cell-based, human; settings: 23.4 mmol/l, 4 day incubation, read up to 8 h, P≤0.01
[5] = intravenous 50, 100 or 200 mg/kg, 6 or 18 h

## C[C@@H]1C[C@@H](n2cnc(C(N)=O)c2N)[C@H](O)[C@H]1O [ICA-1s, 5-amino-1-((1R,2S,3S,4R)-2,3-dihydroxy-4-methylcyclopentyl)-1H-imidazole-4-carboxamide]
[1]; 100 mg/kg subcutaneous daily, untreated 156.4 mm^2
  average tumor size of treated xenografts: 76.8 mm^2
[1]; DU-145 xenografts, treated vs untreated
  tumor growth rate relative to untreated tumors: almost half the rate
Tissue levels
  accumulation in major organs (tissue levels): did not appear to indicate accumulation
Plasma stability; 25°C (ambient)
  stability in human plasma: stable
Plasma stability; 37°C
  stability in human plasma: stable
[2]; intravenous 200 mg/kg, 6 h after treatment, P=0.033
  serum CRP versus control: significant rise
[2]; [5]
  serum AST versus control: no significant difference
  serum GGT versus control: no significant difference
  serum troponin I versus control: no significant difference
[2]; intravenous 50, 100 or 200 mg/kg, 6 or 18 h, other than 200 mg/kg at 6 h
  serum CRP versus control, all other readings: no significant difference
[3]
  acute toxicity outcome at highest dose of the UDP: survived with no observable adverse reaction
DU-145 cells
  in-vitro cytotoxicity (WST-1, absorbance at 450 nm): significant cytotoxicity
[4]
  half-life: 5.7 h
PC-3 cells
  in-vitro cytotoxicity (WST-1, absorbance at 450 nm): significant cytotoxicity
